Results as given in ChEMBL document CHEMBL1129508, “Betulinic acid derivatives: a new class of specific inhibitors of human immunodeficiency virus type 1 entry” (J Med Chem, 1996).

Tests used:
[1] = test system: CCRF-CEM; assay: Inhibitory Activity against the HIV-1 in CEM cells; type: functional, Homo sapiens
Outline: (§1)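 HIV-1-induced cytopathicity in CEM 4 or MT-4 cell cultures was assessed by counting viable cells after MTT (3-(4,5-dimethylthiazol-2-yl)-2,5-diphenyltetrazolium bromide) staining. IC50 is the concentration that inhibits cytopathicity by 50%. For routine testing, the highest concentration was generally 3 µM, because solubility was limited above 10 µM.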

[2] = test system: Human immunodeficiency virus 1; assay: Inhibitory activity tested against the HIV-1 in MT-4 cells; type: functional, organism-based; conditions: Human immunodeficiency virus 1, MT4; outline: as §1
[3] = test system: Human immunodeficiency virus 1; assay: Inhibitory activity tested against the HIV-1 in CEM cells; type: functional, organism-based; conditions: Human immunodeficiency virus 1, CCRF-CEM; outline: as §1
[4] = test system: CCRF-CEM; assay: (§2) Inhibitory activity against the HIV-1 in CEM cells; type: functional, cell-based; conditions: Homo sapiens; outline: as §1
[5] = test system: MT4; assay: Inhibitory activity against the HIV-1 in MT-4 cells; type: functional, cell-based; conditions: Homo sapiens; outline: as §1
[6] = test system: CCRF-CEM; assay: Inhibitory activity against the HIV-1 in CEM cells at 1 uM concentration; type: functional; conditions: Homo sapiens
[7] = test system: CCRF-CEM; assay: as §2; type: functional, Homo sapiens; outline: as §1
[8] = test system: CCRF-CEM; assay: Inhibitory activity against the HIV-1 in CEM cells; NA= Not active; type: functional, cell-based, Homo sapiens
Outline: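 HIV-1-induced cytopathicity assay in CEM 4 cells. Viable cells were counted after MTT (3-(4,5-dimethylthiazol-2-yl)-2,5-diphenyltetrazolium bromide) staining. IC50 is the concentration that inhibits viral cytopathicity by 50%. For routine testing the top concentration was generally 3 µM, because solubility was limited above 10 µM.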

Structure (SMILES)	IC50 [2] [nM]	IC50 [3] [nM]	other results
C=C(C)[C@@H]1CC[C@]2(C(=O)NCCCCCCCCCCCCC(=O)O)CC[C@]3(C)[C@H](CCC4[C@@]5(C)CC[C@H](O)C(C)(C)[C@@H]5CC[C@]43C)[C@@H]12 (stereo not given in full)			Inhibition [1]: 35%
C=C(C)[C@@H]1CC[C@]2(C(=O)NCCCCCCCC(=O)N3CCC[C@H]3C(=O)O)CC[C@]3(C)[C@H](CCC4[C@@]5(C)CC[C@H](O)C(C)(C)[C@@H]5CC[C@]43C)[C@@H]12 (stereo not given in full)	58	640	
C=C(C)[C@@H]1CC[C@]2(C(=O)NCCCCCCCC(=O)NCC(O)CC(=O)O)CC[C@]3(C)[C@H](CCC4[C@@]5(C)CC[C@H](O)C(C)(C)[C@@H]5CC[C@]43C)[C@@H]12 (stereo not given in full)	33	200	
C=C(C)[C@@H]1CC[C@]2(C(=O)NCCCCCCCCCCCC(=O)O)CC[C@]3(C)[C@H](CCC4[C@@]5(C)CC[C@H](O)C(C)(C)[C@@H]5CC[C@]43C)[C@@H]12 (stereo not given in full)	250	550	
C=C(C)[C@@H]1CC[C@]2(C(=O)NCCCCCCCC(=O)N[C@@H](C)C(=O)O)CC[C@]3(C)[C@H](CCC4[C@@]5(C)CC[C@H](O)C(C)(C)[C@@H]5CC[C@]43C)[C@@H]12 (stereo not given in full)	62	92	
C=C(C)[C@@H]1CC[C@]2(C(=O)NCCCCCC(=O)O)CC[C@]3(C)[C@H](CC[C@@H]4[C@@]5(C)CC[C@H](O)C(C)(C)[C@@H]5CC[C@]43C)[C@@H]12			IC50 [4]: 2300 nM; IC50 [5]: 2400 nM
C=C(C)[C@@H]1CC[C@]2(C(=O)NCCCCCCC(=O)NCCC(=O)O)CC[C@]3(C)[C@H](CCC4[C@@]5(C)CC[C@H](O)C(C)(C)[C@@H]5CC[C@]43C)[C@@H]12 (stereo not given in full)			IC50 [4]: 4500 nM
C=C(C)[C@@H]1CC[C@]2(C(=O)NCCCCC(=O)O)CC[C@]3(C)[C@H](CC[C@@H]4[C@@]5(C)CC[C@H](O)C(C)(C)[C@@H]5CC[C@]43C)[C@@H]12			inhibition at 1 µM [6]: 46%
C=C(C)[C@@H]1CC[C@]2(C(=O)NCCCCCCCC(=O)NCCC(=O)O)CC[C@]3(C)[C@H](CCC4[C@@]5(C)CC[C@H](O)C(C)(C)[C@@H]5CC[C@]43C)[C@@H]12 (stereo not given in full)	94	100	
C=C(C)[C@@H]1CC[C@]2(C(=O)NCCCCCCCC(=O)N[C@H](CCC(=O)O)CC(C)C)CC[C@]3(C)[C@H](CCC4[C@@]5(C)CC[C@H](O)C(C)(C)[C@@H]5CC[C@]43C)[C@@H]12 (stereo not given in full)	85	52	
C=C(C)[C@@H]1CC[C@]2(C(=O)NCC(=O)NCCCCCCCC(=O)O)CC[C@]3(C)[C@H](CCC4[C@@]5(C)CC[C@H](O)C(C)(C)[C@@H]5CC[C@]43C)[C@@H]12 (stereo not given in full)			Inhibition [1]: 30%
C=C(C)[C@@H]1CC[C@]2(C(=O)NCCCCCCCC(=O)N(C)CC(=O)O)CC[C@]3(C)[C@H](CCC4[C@@]5(C)CC[C@H](O)C(C)(C)[C@@H]5CC[C@]43C)[C@@H]12 (stereo not given in full)	333	250	
C=C(C)[C@@H]1CC[C@]2(C(=O)NCCC(=O)NCCCCCCC(=O)O)CC[C@]3(C)[C@H](CCC4[C@@]5(C)CC[C@H](O)C(C)(C)[C@@H]5CC[C@]43C)[C@@H]12 (stereo not given in full)			Inhibition [7]: 20%
C=C(C)[C@@H]1CC[C@]2(C(=O)NCCCCC(=O)NCCCCC(=O)O)CC[C@]3(C)[C@H](CCC4[C@@]5(C)CC[C@H](O)C(C)(C)[C@@H]5CC[C@]43C)[C@@H]12 (stereo not given in full)			IC50 [4]: 4500 nM
C=C(C)[C@@H]1CC[C@]2(C(=O)NCCCCCCCC(=O)N[C@@H](CC(C)C)[C@H](O)CC(=O)O)CC[C@]3(C)[C@H](CCC4[C@@]5(C)CC[C@H](O)C(C)(C)[C@@H]5CC[C@]43C)[C@@H]12 (stereo not given in full)	44	50	
C=C(C)[C@@H]1CC[C@]2(C(=O)NCCC(=O)O)CC[C@]3(C)[C@H](CC[C@@H]4[C@@]5(C)CC[C@H](O)C(C)(C)[C@@H]5CC[C@]43C)[C@@H]12			IC50 [8]: Not Active
C=C(C)[C@@H]1CC[C@]2(C(=O)NCCCCCCCC(=O)NCC(=O)O)CC[C@]3(C)[C@H](CC[C@@H]4[C@@]5(C)CC[C@H](O)C(C)(C)[C@@H]5CC[C@]43C)[C@@H]12	156	150	
C=C(C)[C@@H]1CC[C@]2(C(=O)NCCCC(=O)NCCCCCC(=O)O)CC[C@]3(C)[C@H](CCC4[C@@]5(C)CC[C@H](O)C(C)(C)[C@@H]5CC[C@]43C)[C@@H]12 (stereo not given in full)			IC50 [4]: 5500 nM

Structure (SMILES)	IC50 [2] [nM]	IC50 [3] [nM]	other results
C=C(C)[C@@H]1CC[C@]2(C(=O)NCCCCCCC(=O)O)CC[C@]3(C)[C@H](CC[C@@H]4[C@@]5(C)CC[C@H](O)C(C)(C)[C@@H]5CC[C@]43C)[C@@H]12	4300		IC50 [4]: 12000 nM
C=C(C)[C@@H]1CC[C@]2(C(=O)NCCCCCCCC(=O)N[C@@H](Cc3ccccc3)[C@@H](O)CC(=O)O)CC[C@]3(C)[C@H](CCC4[C@@]5(C)CC[C@H](O)C(C)(C)[C@@H]5CC[C@]43C)[C@@H]12 (stereo not given in full)	33	130	
C=C(C)[C@@H]1CC[C@]2(C(=O)NCCCCCCCC(=O)NC(C)(C)C(=O)O)CC[C@]3(C)[C@H](CCC4[C@@]5(C)CC[C@H](O)C(C)(C)[C@@H]5CC[C@]43C)[C@@H]12 (stereo not given in full)	89	133	
C=C(C)[C@@H]1CC[C@]2(C(=O)NCCCCCCCC(=O)Nc3ccc(C(=O)O)cc3)CC[C@]3(C)[C@H](CCC4[C@@]5(C)CC[C@H](O)C(C)(C)[C@@H]5CC[C@]43C)[C@@H]12 (stereo not given in full)	26	70	
C=C(C)[C@@H]1CC[C@]2(C(=O)NCCCCCCCCC(=O)O)CC[C@]3(C)[C@H](CCC4[C@@]5(C)CC[C@H](O)C(C)(C)[C@@H]5CC[C@]43C)[C@@H]12 (stereo not given in full)	3400	420	
C=C(C)[C@@H]1CC[C@]2(C(=O)NCCCC(=O)O)CC[C@]3(C)[C@H](CCC4[C@@]5(C)CC[C@H](O)C(C)(C)[C@@H]5CC[C@]43C)[C@@H]12 (stereo not given in full)			IC50 [8]: Not Active
C=C(C)[C@@H]1CC[C@]2(C(=O)NCCCCCCCNC(=O)c3cccc(C(=O)O)c3)CC[C@]3(C)[C@H](CCC4[C@@]5(C)CC[C@H](O)C(C)(C)[C@@H]5CC[C@]43C)[C@@H]12 (stereo not given in full)	40	105	
C=C(C)[C@@H]1CC[C@]2(C(=O)NCCCCCCCC(=O)NCCCC(=O)O)CC[C@]3(C)[C@H](CCC4[C@@]5(C)CC[C@H](O)C(C)(C)[C@@H]5CC[C@]43C)[C@@H]12 (stereo not given in full)	129	44	
C=C(C)[C@@H]1CC[C@]2(C(=O)NCCCCCCCCCC(=O)O)CC[C@]3(C)[C@H](CCC4[C@@]5(C)CC[C@H](O)C(C)(C)[C@@H]5CC[C@]43C)[C@@H]12 (stereo not given in full)	420	600	
C=C(C)[C@@H]1CC[C@]2(C(=O)NCCCCCCCC(=O)NC(CC(=O)O)c3ccccc3)CC[C@]3(C)[C@H](CCC4[C@@]5(C)CC[C@H](O)C(C)(C)[C@@H]5CC[C@]43C)[C@@H]12 (stereo not given in full)	47	85	
C=C(C)[C@@H]1CC[C@]2(C(=O)NCCCCCCCC(=O)N[C@@H](CO)C(=O)O)CC[C@]3(C)[C@H](CCC4[C@@]5(C)CC[C@H](O)C(C)(C)[C@@H]5CC[C@]43C)[C@@H]12 (stereo not given in full)	250	250	
C=C(C)[C@@H]1CC[C@]2(C(=O)NCC(=O)O)CC[C@]3(C)[C@H](CCC4[C@@]5(C)CC[C@H](O)C(C)(C)[C@@H]5CC[C@]43C)[C@@H]12 (stereo not given in full)			IC50 [8]: Not Active
C=C(C)[C@@H]1CC[C@]2(C(=O)NCCCCCCCC(=O)N[C@@H](CC(C)C)[C@@H](O)CC(=O)O)CC[C@]3(C)[C@H](CCC4[C@@]5(C)CC[C@H](O)C(C)(C)[C@@H]5CC[C@]43C)[C@@H]12 (stereo not given in full)	40	50	
C=C(C)[C@@H]1CC[C@]2(C(=O)NCCCCCCCCCCC(=O)O)CC[C@]3(C)[C@H](CCC4[C@@]5(C)CC[C@H](O)C(C)(C)[C@@H]5CC[C@]43C)[C@@H]12 (stereo not given in full)	443	230	
C=C(C)[C@@H]1CC[C@]2(C(=O)NCCCCCC(=O)NCCCC(=O)O)CC[C@]3(C)[C@H](CCC4[C@@]5(C)CC[C@H](O)C(C)(C)[C@@H]5CC[C@]43C)[C@@H]12 (stereo not given in full)			IC50 [4]: 3000 nM
C=C(C)[C@@H]1CC[C@]2(C(=O)NCCCCCCCNC(=O)CCC(=O)O)CC[C@]3(C)[C@H](CCC4[C@@]5(C)CC[C@H](O)C(C)(C)[C@@H]5CC[C@]43C)[C@@H]12 (stereo not given in full)	53	95	
Cc1ccnc2c1NC(=O)c1cccnc1N2C1CC1 [NEVIRAPINE]			IC50 [4]: 84 nM
C=C(C)[C@@H]1CC[C@]2(C(=O)NCCCCCCCC(=O)O)CC[C@]3(C)[C@H](CCC4[C@@]5(C)CC[C@H](O)C(C)(C)[C@@H]5CC[C@]43C)[C@@H]12 (stereo not given in full)	465	750	
